From ChEMBL document CHEMBL5385915 (J Med Chem, 2024)
≈ marks a conversion by molar mass, not a printed value.

System: Mycobacterium tuberculosis
Experiment: Antitubercular activity against multidrug-resistant Mycobacterium tuberculosis 08/00483E assessed as inhibition of bacterial growth measured for 7 days by REMA analysis
Assay type: functional
Conditions: 168 h, time 7 day
How it was run: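 REMA: 2-fold dilutions in CMM MOD2 medium, wells inoculated at 1×10^6 CFU/mL, 7 days at 37 °C with 200 rpm agitation; resazurin (0.02% w/v in PBS pH 7.4, 5% Tween 80) then 6 h at room temperature; OD570 vs vehicle; MIC99 by modified Gompertz function; three biological replicates.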

FC(F)(F)c1cc([C@H]2C[C@@H](CN3CCCC3)N2Cc2ccccc2Br)cc(C(F)(F)F)c1 (racemic)
MIC99: 16.8 µM (≈ 8.76 µg/mL)
